zfTRPN1 agonist: zebrafish TRPN1 channel agonists, primary screen, cell-based, HEK293, calcium fluorescence | transient receptor potential cation channel N1 (TRPN1/NompC), Danio rerio | HEK293 zebrafish TRPN1-YFP, Fluo-8 calcium fluorescence; 100% = response to 87 µM carbachol | activation, % at 3 µM | 0.18% of 220,000 active | AID 1424, 2008;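 active means activation above its plate's cutoff, the mean activation of test wells on that plate plus 3 SD, cut at about 19% in these data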;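 further: 0% = DMSO alone and 100% = 87 µM carbachol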
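System: zebrafish TRPN1-YFP in HEK293 cells / Dosing: 3 µM single point / Timing: dye loading 1 h at 37 °C, then 30 min room temperature / Signal: Fluo-8 calcium fluorescence, excitation 470-495 nm, emission 515-575 nm / Read-out basis: percent activation from peak over basal fluorescence ratio, control-normalized / Control set: high carbachol 87 µM, low DMSO alone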
CRFR2-BP antag: antagonists of CRF-BP/CRF-R2 complex, primary screen, cell-based, HEK293, calcium dye fluorescence, uHTS; CRF-induced calcium fluorescence; 0.59% of 350,000 active; inhibition, % at 11.8 µM;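 active means inhibition of the ligand-induced calcium signal above about 50% at the single tested concentration, limit read from the data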
CRFR2-BP ag: agonists of CRF-BP/CRF-R2 complex, primary screen, cell-based, HEK293, calcium dye fluorescence, uHTS | CRF-binding protein / CRF receptor 2 complex (human) | calcium dye fluorescence (FLIPR); percent of saturating CRF peptide response | activation, % at 13.2 µM | 0.46% of 350,000 active;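 active means activation of at least 50%, plus an integration ratio under a set limit after plate pattern correction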;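 further: plate controls were neutral control wells without compound for no effect and CRF at EC100 for full effect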
TRPML3 agonist: human TRPML3 channel agonists, primary screen, cell-based, HEK293 TRPML3-YFP, Fluo-8 calcium fluorescence, 3 µM; Mucolipin-3 (Homo sapiens), Q8TDD5; 100% = the carbachol control signal; activation, % at 3 µM; 0.29% of 220,000 active; AID 1448, 2008;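 active means activation above its plate's cutoff, the mean activation of the plate's test wells plus 3 SD, cut at about 12% in these data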;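 further: 0% = DMSO only wells and 100% = carbachol wells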
Target sequence (Q8TDD5 whole entry, looked up): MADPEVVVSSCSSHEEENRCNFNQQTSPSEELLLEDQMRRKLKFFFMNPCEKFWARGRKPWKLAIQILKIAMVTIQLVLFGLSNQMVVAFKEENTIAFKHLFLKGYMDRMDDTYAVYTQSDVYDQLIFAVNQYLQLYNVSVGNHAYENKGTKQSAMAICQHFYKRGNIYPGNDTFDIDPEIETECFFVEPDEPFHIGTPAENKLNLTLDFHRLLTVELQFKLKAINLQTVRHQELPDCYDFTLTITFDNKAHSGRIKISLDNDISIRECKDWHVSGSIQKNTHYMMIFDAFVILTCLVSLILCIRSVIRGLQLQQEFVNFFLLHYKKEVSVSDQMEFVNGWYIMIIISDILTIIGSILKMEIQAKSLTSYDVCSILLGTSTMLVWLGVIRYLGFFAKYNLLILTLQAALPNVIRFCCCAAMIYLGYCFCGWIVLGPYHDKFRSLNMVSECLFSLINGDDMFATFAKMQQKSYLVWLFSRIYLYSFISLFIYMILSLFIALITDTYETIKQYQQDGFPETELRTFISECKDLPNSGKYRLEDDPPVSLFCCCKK
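Test system: HEK293 cells stably carrying human TRPML3-YFP; Doses: single dose, 3 µM final nominal compound, 0.3% DMSO final; Schedule: dye loading 1 h 37 °C then 30 min ambient, 125 s read; Technique: Fluo-8 calcium fluorescence; Benchmarks: high control carbachol 87 µM, low control DMSO.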
GPR7 antag: GPR7 receptor antagonists, primary screen, cell-based, fluorescence, single concentration | GPR7-expressing cells, fluorescence antagonist assay | inhibition, % at 4.4 µM | 1.1% of 290,000 active; in the data active means inhibition above about 16%, passing the limit was not always enough;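 further: cells stimulated with the agonist NPW; 0% = agonist with vehicle and 100% = vehicle without agonist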
An asterisk follows results filed as active; / = not tested or not shown. This is a sample that favours compounds with a hit; in the whole collection about 2% have one here.

SMILES	zfTRPN1 agonist	CRFR2-BP antag	CRFR2-BP ag	TRPML3 agonist	GPR7 antag
CCc1sc(C(=O)NCCc2ccc(S(N)(=O)=O)cc2)cc1Br	-1.7	61.3*	-8.7	-0.8	-5.7
CCCCCOc1ccc(Br)cc1/C(C)=N/NC1=NCCN1	-1.2	-15.6	0.3	0.1	18.1*
CC(=O)c1ccc2ccccc2c1OC(=O)c1ccncc1	/	10.7	-1.7	/	/
CCC(C)(C)C1CCC(NC(=O)c2ccc(S(=O)(=O)N3CCOCC3)cc2)CC1 (configuration not stated)	/	-6.6	-0.4	/	/
O=C(Nc1ccc(OCC(=O)N2CCOCC2)cc1)c1cccc(Cl)c1	/	-6.9	0.0	/	-9.9
CC(NC(=O)CN(c1cccc(C(F)(F)F)c1)S(=O)(=O)c1ccc(Cl)c([N+](=O)[O-])c1)c1ccccc1 (configuration not stated)	0.7	7.8	-2.3	0.3	46.0*
CCCCCCCNC(=O)C1(CC2CC(c3cccc(Br)c3)=NO2)CCNCC1 (configuration not stated)	/	-46.0	14.8	/	36.0
CCOC(=O)C1=C(O)/C(=C/c2cn(CC(=O)NCC3CCCO3)c3ccccc23)SC1=Nc1ccc(C)cc1 (configuration not stated)	1.1	-18.2	60.9*	1.0	2.3
CCOC(=O)C1CCN(C(c2cc(OC)c(OC)c(OC)c2)c2sc3nc(C)nn3c2O)CC1 (configuration not stated)	-0.1	-27.4	2.3	-0.6	3.5
COc1ccc(/C=N/NC(=O)CN(C)C(=O)OCc2ccccc2)cc1OC	/	-0.4	-0.5	/	-6.7
Cc1cccc(C(=O)NC2=NCCS2)c1	2.1	4.0	0.5	0.0	6.2
CCc1ccc(S(=O)(=O)/N=C2\C=C(Nc3ccc(O)cc3)C(=O)c3ccccc32)cc1	/	140.1*	-3.4	/	-31.8
Cc1ccc(CNC(=O)c2cccc3c2C(=O)c2ccc(N4CCCCC4)cc2S3(=O)=O)cc1	/	-18.5	57.2*	/	/
CCN(CC)c1ccc2cc(C(C)=O)c(=O)oc2c1	8.6	-168.9	361.5*	10.4	-6.5
Cc1ccc(-n2ncc3c(NNC(=O)c4ccco4)ncnc32)c(C)c1	-1.1	-31.3	1.4	0.3	-2.9
COc1ccccc1NS(=O)(=O)c1cc(C(=O)N2CCCC2)ccc1F	/	79.3*	-0.6	/	/
CCc1ccc(N(CC(=O)NC(C)(C)C)C(=O)CCC(=O)Nc2ccccn2)cc1	/	14.9	-0.6	/	-12.7
N#Cc1c(C(F)(F)F)cc(-c2ccc(F)cc2)[nH]c1=O	-0.8	20.0	0.1	0.4	-2.6
O=[N+]([O-])c1cccc(-c2nc(-c3ccccn3)no2)c1	-0.4	59.4*	-0.6	0.3	-8.5
COc1c(S(=O)(=O)N2CCN(C(=O)c3ccco3)CC2)ccc(Cl)c1Cl	/	0.4	5.0	/	5.2
COc1cc(OC)cc(C(=O)N[C@H](C(=O)OCC(=O)Nc2ccc(C(N)=O)cc2)C(C)C)c1	-0.7	-35.7	1.0	-0.1	-0.7
COc1ccc(C2CC(c3cccs3)=NN2C(=O)c2ccccc2)cc1OC (configuration not stated)	/	51.9*	-0.2	/	-6.9
NNc1nc(C(F)(F)F)nc2ccccc12	2.8	-12.4	-0.2	1.4	-5.8
O=c1ccc(S(=O)(=O)N2CCCC2)cn1Cc1ccc(Cl)cc1Cl	/	-3.6	-0.6	/	/
Cc1cc(C)c(C(=O)COC(=O)c2nn(C)c(=O)c3ccccc23)cc1C	/	6.4	0.9	/	/
SMILES	zfTRPN1 agonist	CRFR2-BP antag	CRFR2-BP ag	TRPML3 agonist	GPR7 antag
N#Cc1c(N)n(-c2cccc(C(=O)O)c2)c2nc3ccccc3nc12	-1.7	57.2*	0.7	0.8	-16.5
CCCS(=O)(=O)N1CCCC(C(=O)NCCCN(CC)c2cccc(C)c2)C1 (configuration not stated)	-0.5	93.6*	2.5	0.3	-9.4
CCN1CCN(C(=O)C2=CC(c3ccc(OC)cc3)=NS(=O)(=O)N2C)CC1	/	63.0*	1.1	/	-9.6
COc1ccc(C2=NN(C(=O)c3ccco3)C(c3cccs3)C2)cc1OC (configuration not stated)	/	4.1	-2.3	/	/
Cc1cc(C(=O)COc2cccc3cccnc23)c(C)n1C	1.8	-135.8	189.8*	0.8	-4.8
N/C(Cc1ccc([N+](=O)[O-])cc1)=N\OC(=O)c1ccc(Br)cc1	-0.3	62.2*	-1.9	0.5	-7.0
CC(C)C[C@H](NC(=O)c1[nH]cnc1C(=O)Nc1ccccc1F)C(=O)OC(C)(C)C	/	7.5	5.9	/	/
Cc1c(NC(=S)NC(=O)c2ccccc2Br)c(=O)n(-c2ccccc2)n1C	/	-3.8	-0.5	/	2.0
CC(C)NC(=O)N(C)C[C@H]1OCc2cnnn2CCCC(=O)N([C@H](C)CO)C[C@H]1C	/	-15.1	52.8*	/	/
COc1ccc(N(CC(=O)N/N=C/c2ccc3c(c2)OCO3)S(=O)(=O)c2ccc(NC(C)=O)cc2)cc1	0.3	54.2*	1.2	-0.4	5.3
O=C(CN1C(=O)c2ccccc2C1=O)Nc1ccccc1C(F)(F)F	/	5.1	-0.7	/	-3.5
O=C(Nc1cc(C(=O)Nc2ccccc2C(=O)O)cc(C(=O)Nc2ccccc2C(=O)O)c1)c1ccccc1	/	103.6*	0.5	/	-11.3
O=C(CSc1ccc2nnc(-c3cccnc3)n2n1)Nc1ccc(F)cc1	/	7.4	0.2	/	-9.8
Cc1ccc(-c2nnc(Nc3ccc(O)cc3)c3ccccc23)cc1S(=O)(=O)NCCO	/	-3.9	1.0	/	-3.8
Cc1ccccc1CN(C)C(=O)COC(=O)c1ccc2[nH]c(C)c(C)c2c1	/	63.8*	1.0	/	/
CCOc1ccc(S(=O)(=O)n2ccc(C)n2)c2ccccc12	-1.8	54.6*	-2.0	4.5	6.9
COc1ccccc1OCC(O)Cn1c(=N)n(CCN2CCCCC2)c2ccccc21 (configuration not stated)	-1.4	0.6	-1.8	-0.4	24.8*
O=C(NC(C(=O)N/N=C/c1ccccc1)c1n[nH]c(=O)c2ccccc12)c1ccccc1 (configuration not stated)	0.1	-16.8	98.2*	4.8	0.9
CCOC(=O)C(=CNc1nc(-c2ccc3ccccc3c2)cs1)C(=O)OCC	/	-4.1	2.0	/	-8.3
CN(N=Nc1ccc([N+](=O)[O-])cc1)c1ccccc1	0.5	-49.6	83.7*	0.9	1.7
COc1ccc(-c2ccc(/C=N/NC(=O)Cc3nnc(N)s3)o2)cc1Cl	2.3	54.6*	-4.7	-1.1	-5.6
Cc1cc(Oc2ccc3ccccc3c2)nc(SCC(=O)c2ccccc2)n1	0.9	-39.1	1.7	0.7	32.3*
